# In ChEMBL document CHEMBL1143088, “Non-acidic pyrazole EP1 receptor antagonists with in vivo analgesic efficacy” (Bioorg Med Chem Lett, 2008):
# Tests used:
# [1] = target: T1, Prostaglandin E2 receptor EP1 subtype (Homo sapiens, UniProt P34995); assay: Displacement of [3H]PGE2 from human PGE2-EP1 receptor expressed in CHO-K1 cells; type: cell-based
# T1 sequence (P34995 whole entry): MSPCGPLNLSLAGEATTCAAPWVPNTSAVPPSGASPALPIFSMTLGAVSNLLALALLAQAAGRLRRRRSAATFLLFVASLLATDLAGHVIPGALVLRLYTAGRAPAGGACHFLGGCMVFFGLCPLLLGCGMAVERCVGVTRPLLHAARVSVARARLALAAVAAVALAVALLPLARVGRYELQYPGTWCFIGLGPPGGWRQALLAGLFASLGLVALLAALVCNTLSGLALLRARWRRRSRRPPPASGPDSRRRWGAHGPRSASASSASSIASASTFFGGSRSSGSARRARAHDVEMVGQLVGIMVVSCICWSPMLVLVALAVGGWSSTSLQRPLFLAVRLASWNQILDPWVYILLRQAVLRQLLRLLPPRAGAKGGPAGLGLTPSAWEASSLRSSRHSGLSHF
# [2] = Distribution coefficient, logD at pH 7.4; type: physicochemical; conditions: octanol/water
# In short: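 Distribution coefficient between n-octanol and water buffered to pH 7.4; log10 of ratio of equilibrium concentrations of all species.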
# [3] = Volume of distribution at steady state in rat at 10 mL/h/kg, iv; type: ADME, organism-based; conditions: in vivo, read-out: Vdss
# In short: (§1)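 Male rats (n = 1 per compound) dosed iv at 10 mL/h/kg over 1 h via femoral vein cannula, target 1 mg free compound/kg, formulated at 0.1 mg/mL in 0.9% saline with 2% DMSO and 10–20% Kleptose (some with a molar equivalent NaOH), filtered before dosing.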
# [4] = Clearance in blood in rat at 10 mL/h/kg, iv; type: ADME, organism-based; conditions: whole blood; in short: as §1
# [5] = Half life in rat at 10 mL/h/kg, iv; type: ADME, organism-based; conditions: in vivo; in short: as §1
Structure (SMILES),IC50 [1],logD [2],Vd [3],clearance [4],half-life [5]
Cc1cc(NC(=O)Cc2ccncc2)nn1Cc1cc(Cl)ccc1OCc1ccccc1,50.1 nM,> 3.7,–,–,–
Cc1cc(C(=O)NCc2ccncc2)nn1Cc1cc(Cl)ccc1OCc1ccccc1,79.4 nM,> 3.7,–,–,–
Cc1cc(NC(=O)C(F)(F)c2ccccc2)nn1Cc1cc(Cl)ccc1OCc1ccccc1,39.8 nM,> 3.7,–,–,–
Cc1cc(C(=O)NC(C)C)nn1Cc1cc(Cl)ccc1OCc1ccccc1,126 nM,> 3.7,–,–,–
Cc1cc(NC(=O)c2c(F)cccc2F)nn1Cc1cc(Cl)ccc1OCc1ccccc1,12.6 nM,> 3.7,–,–,–
Cc1cc(C(=O)NCc2ccccn2)nn1Cc1cc(Cl)ccc1OCc1ccccc1,25.1 nM,> 3.7,3.6 L/kg,68 mL/min/kg,1.3 h
Cc1cc(C(=O)Nc2ccc(F)cc2)nn1Cc1cc(Cl)ccc1OCc1ccccc1,79.4 nM,3,–,–,–
Cc1cc(NC(=O)OCC(C)C)nn1Cc1cc(Cl)ccc1OCc1ccccc1,25.1 nM,3.3,3.9 L/kg,124 mL/min/kg,–
Cc1cc(NC(=O)Cc2cccnc2)nn1Cc1cc(Cl)ccc1OCc1ccccc1,39.8 nM,> 3.7,–,–,–
Cc1cc(C(=O)NN2CCCCC2)nn1Cc1cc(Cl)ccc1OCC(C)C,200 nM,3.3,–,–,–
Cc1cc(C(=O)NCc2ccccc2)nn1Cc1cc(Cl)ccc1OCc1ccccc1,39.8 nM,> 3.7,9.3 L/kg,75 mL/min/kg,4.6 h
Cc1cc(C(=O)NCc2cccnc2)nn1Cc1cc(Cl)ccc1OCc1ccccc1,50.1 nM,> 3.7,–,–,–
CC(=O)Nc1cc(C)n(Cc2cc(Cl)ccc2OCc2ccccc2)n1,316 nM,> 3.7,–,–,–
Cc1cc(NC(=O)C2CCOCC2)nn1Cc1cc(Cl)ccc1OCc1ccccc1,63.1 nM,> 3.7,3.3 L/kg,55 mL/min/kg,1 h
O=C(Cc1ccccn1)Nc1ccn(Cc2cc(Cl)ccc2OCc2ccccc2)n1,398 nM,–,–,–,–
Cc1cc(C(=O)Nc2ccccc2)nn1Cc1cc(Cl)ccc1OCc1ccccc1,39.8 nM,> 3.7,–,–,–
CCOC(=O)Nc1cc(C)n(Cc2cc(Cl)ccc2OCc2ccccc2)n1,79.4 nM,> 3.7,–,–,–
Cc1cc(C(=O)Nc2cccc(F)c2)nn1Cc1cc(Cl)ccc1OCc1ccccc1,200 nM,2.8,–,–,–
Cc1cc(C(N)=O)nn1Cc1cc(Cl)ccc1OCc1ccccc1,126 nM,3.7,–,–,–
Cc1cc(C(=O)Nc2c(F)cccc2F)nn1Cc1cc(Cl)ccc1OCc1ccccc1,10 nM,3.7,–,–,–
Cc1cc(NC(=O)Cc2ccccn2)nn1Cc1cc(Cl)ccc1OCc1ccccc1,20 nM,> 3.7,–,–,–
CNC(=O)c1cc(C)n(Cc2cc(Cl)ccc2OCc2ccccc2)n1,100 nM,> 3.7,–,–,–
Cc1cc(NC(=O)OCc2ccccc2)nn1Cc1cc(Cl)ccc1OCc1ccccc1,79.4 nM,3.1,–,–,–
Cc1ccc(-c2cc(Cl)ccc2OCc2ccccc2)n1-c1cccc(C(=O)O)c1,–,2.5,–,–,–
Cc1cc(NC(=O)C(C)(C)c2ccccc2)nn1Cc1cc(Cl)ccc1OCc1ccccc1,63.1 nM,> 3.7,–,–,–
Cc1cc(NC(=O)C2CCCO2)nn1Cc1cc(Cl)ccc1OCc1ccccc1 (stereo not given),39.8 nM,> 3.7,–,–,–

Structure (SMILES),IC50 [1],logD [2],Vd [3],clearance [4],half-life [5]
O=C(Cc1ccccc1)Nc1ccn(Cc2cc(Cl)ccc2OCc2ccccc2)n1,158 nM,–,–,–,–
Cc1cc(C(=O)O)nn1Cc1cc(Cl)ccc1OCc1ccccc1,10 nM,1,–,–,–
Cc1cc(C(=O)NN2CCOCC2)nn1Cc1cc(Cl)ccc1OCC(C)C,251 nM,3.1,–,–,–
Cc1cc(NC(=O)OC(C)C)nn1Cc1cc(Cl)ccc1OCC(C)C,50.1 nM,> 3.7,–,–,–
Cc1cc(NC(=O)O[C@H]2CCOC2)nn1Cc1cc(Cl)ccc1OCc1ccccc1,79.4 nM,2.7,3.7 L/kg,86 mL/min/kg,0.8 h
Cc1cc(NC(=O)C2CCOC2)nn1Cc1cc(Cl)ccc1OCc1ccccc1 (stereo not given),39.8 nM,> 3.7,–,–,–
Cc1cc(NC(=O)C2CCCC2)nn1Cc1cc(Cl)ccc1OCC(C)C,25.1 nM,> 3.7,–,–,–
Cc1cc(NC(=O)C(C)C)nn1Cc1cc(Cl)ccc1OCc1ccccc1,25.1 nM,> 3.7,–,–,–
Cc1cc(NC(=O)C(C)(C)c2ccccn2)nn1Cc1cc(Cl)ccc1OCc1ccccc1,15.8 nM,> 3.7,–,–,–
Cc1cc(C(=O)O)nn1Cc1cc(Br)ccc1OCc1ccccc1,–,1.2,–,–,–
Cc1cc(NC(=O)OC2CCOCC2)nn1Cc1cc(Cl)ccc1OCC(C)C,63.1 nM,3.4,–,–,–
Cc1cc(NC(=O)OC(C)(C)C)nn1Cc1cc(Cl)ccc1OCC(C)C,31.6 nM,> 3.7,–,–,–
COC(=O)Nc1cc(C)n(Cc2cc(Cl)ccc2OCc2ccccc2)n1,200 nM,> 3.7,–,–,–
Cc1cc(NC(=O)C2CCCC2)nn1Cc1cc(Cl)ccc1OCc1ccccc1,15.8 nM,3.5,–,–,–
O=C(Nc1ccn(Cc2cc(Cl)ccc2OCc2ccccc2)n1)c1ccccc1,251 nM,–,–,–,–
Cc1cc(NC(=O)CC(C)(C)C)nn1Cc1cc(Cl)ccc1OCc1ccccc1,10 nM,> 3.7,–,–,–
Cc1cc(NC(=O)c2ccccc2)nn1Cc1cc(Cl)ccc1OCc1ccccc1,15.8 nM,> 3.7,–,50 mL/min/kg,–
Cc1cc(NC(=O)C2CCCCC2)nn1Cc1cc(Cl)ccc1OCC(C)C,31.6 nM,> 3.7,3.5 L/kg,68 mL/min/kg,1.7 h
Cc1cc(NC(=O)Cc2ccccc2)nn1Cc1cc(Cl)ccc1OCc1ccccc1,12.6 nM,> 3.7,7.5 L/kg,59 mL/min/kg,2.9 h
Cc1cc(NC(=O)OCc2ccccn2)nn1Cc1cc(Cl)ccc1OCc1ccccc1,79.4 nM,3.1,3 L/kg,98 mL/min/kg,–
Cc1cc(NC(=O)C(F)(F)c2ccccn2)nn1Cc1cc(Cl)ccc1OCc1ccccc1,25.1 nM,3.1,–,–,–
Cc1cc(NC(=O)OC(C)(C)C(F)(F)F)nn1Cc1cc(Cl)ccc1OCC(C)C,50.1 nM,3.5,–,–,–
Cc1cc(NC(=O)CC2CCCCC2)nn1Cc1cc(Cl)ccc1OCc1ccccc1,6.31 nM,3.2,–,–,–
Cc1cc(C(=O)Nc2ccccn2)nn1Cc1cc(Cl)ccc1OCc1ccccc1,126 nM,> 3.7,–,–,–
Cc1cc(C(N)=O)nn1Cc1cc(Cl)ccc1OCC(C)C,126 nM,3.1,–,–,–
